Data published in ChEMBL document CHEMBL3108729, “Design, synthesis and anticonvulsant evaluation of N-(benzo[d]thiazol-2-ylcarbamoyl)-2-methyl-4-oxoquinazoline-3(4H)-carbothioamide derivatives: a hybrid pharmacophore approach” (Eur J Med Chem, 2013).
Active and inactive are the calls of the source. The rule behind the calls is not given here.

Tests used:
Mus musculus [1] = assay: Anticonvulsant activity in albino mouse assessed as protection against maximal electroshock-induced seizures at 300 mg/kg, ip measured after 4 hrs; type: functional, organism-based; design: dose 300 mg/kg
Mus musculus [2] = assay: Anticonvulsant activity in albino mouse assessed as protection against maximal electroshock-induced seizures at 300 mg/kg, ip measured after 0.5 hrs; type: functional, organism-based; design: dose 300 mg/kg
Mus musculus [3] = assay: Anticonvulsant activity in ip dosed albino mouse assessed as protection against maximal electroshock-induced seizures after 4 hrs; type: functional; conditions: read-out: MED
Mus musculus [4] = assay: Neurotoxicity in ip dosed albino mouse after 0.5 hrs by rotorod test; type: toxicity, organism-based; conditions: in vivo
In short: (§1)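 Swiss mice, four per dose, received 30, 100 or 300 mg/kg i.p. and were placed on a rotorod at 0.5 and 4 h. Neurotoxicity meant failure to keep balance for 1 min. The value reported is the minimum dose affecting half or more of the mice.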

Mus musculus [5] = assay: Neurotoxicity in albino mouse at 300 mg/kg, ip after 4 hrs by rotorod test; type: toxicity, organism-based; design: dose 300 mg/kg, route intraperitoneal; conditions: in vivo; in short: as §1
Mus musculus [6] = assay: Anticonvulsant activity in ip dosed albino mouse assessed as protection against maximal electroshock-induced seizures after 0.5 hrs; type: functional; conditions: read-out: MED

Structure (SMILES) | Activity (Mus musculus [1]) | Activity (Mus musculus [2]) | minimal effective dose (Mus musculus [3]) [mg/kg] | MTC (Mus musculus [4]) [mg/kg] | Activity (Mus musculus [5]) | minimal effective dose (Mus musculus [6]) [mg/kg]
COc1ccc2nc(NC(=O)NC(=S)n3c(C)nc4cc(F)ccc4c3=O)sc2c1 | inactive | inactive |  |  |  | 
Cc1ccc2nc(NC(=O)NC(=S)n3c(C)nc4cc(F)ccc4c3=O)sc2c1 | inactive | inactive |  |  |  | 
Cc1nc2ccccc2c(=O)n1C(=S)NC(=O)Nc1nc2ccc(Br)cc2s1 |  |  | 300 | 300 | Non-toxic | 100
Cc1nc2cc(Cl)ccc2c(=O)n1C(=S)NC(=O)Nc1nc2cc(Cl)ccc2s1 | inactive |  |  |  |  | 300
COc1ccc2nc(NC(=O)NC(=S)n3c(C)nc4cc(Cl)ccc4c3=O)sc2c1 | inactive | inactive |  |  |  | 
Cc1nc2cc(F)ccc2c(=O)n1C(=S)NC(=O)Nc1nc2c(Br)cccc2s1 | inactive |  |  | 300 | Non-toxic | 300
COc1ccc2nc(NC(=O)NC(=S)n3c(C)nc4ccccc4c3=O)sc2c1 | inactive | inactive |  |  |  | 
Cc1nc2cc(Cl)ccc2c(=O)n1C(=S)NC(=O)Nc1nc2ccc(O)cc2s1 | inactive | inactive |  |  |  | 
Cc1nc2cc(F)ccc2c(=O)n1C(=S)NC(=O)Nc1nc2ccc(Br)cc2s1 | inactive |  |  | 300 | Non-toxic | 300
Cc1nc2cc(F)ccc2c(=O)n1C(=S)NC(=O)Nc1nc2ccc(F)cc2s1 | inactive | inactive |  |  |  | 
Cc1ccc2nc(NC(=O)NC(=S)n3c(C)nc4cc(Cl)ccc4c3=O)sc2c1 | inactive | inactive |  |  |  | 
Cc1nc2cc(F)ccc2c(=O)n1C(=S)NC(=O)Nc1nc2ccc(Cl)cc2s1 | inactive |  |  | 100 | Non-toxic | 300
Cc1nc2cc(Cl)ccc2c(=O)n1C(=S)NC(=O)Nc1nc2c(Br)cccc2s1 | inactive | inactive |  |  |  | 
Cc1nc2cc(Cl)ccc2c(=O)n1C(=S)NC(=O)Nc1nc2ccc(Cl)cc2s1 |  |  | 100 | 300 |  | 100
Cc1ccc2nc(NC(=O)NC(=S)n3c(C)nc4ccccc4c3=O)sc2c1 | inactive |  |  | 300 | Non-toxic | 300
Cc1nc2ccccc2c(=O)n1C(=S)NC(=O)Nc1nc2ccc(F)cc2s1 |  |  | 100 | 300 | Non-toxic | 30
Cc1nc2ccccc2c(=O)n1C(=S)NC(=O)Nc1nc2c(Br)cccc2s1 | inactive | inactive |  |  |  | 
Cc1nc2ccccc2c(=O)n1C(=S)NC(=O)Nc1nc2ccc(O)cc2s1 | inactive | inactive |  |  |  | 
Cc1nc2ccccc2c(=O)n1C(=S)NC(=O)Nc1nc2cc(Cl)ccc2s1 |  |  | 300 | 100 | Non-toxic | 100
Cc1nc2ccccc2c(=O)n1C(=S)NC(=O)Nc1nc2c(Cl)cccc2s1 | inactive | inactive |  | 300 | Non-toxic | 
Cc1nc2cc(F)ccc2c(=O)n1C(=S)NC(=O)Nc1nc2ccc(O)cc2s1 | inactive | inactive |  |  |  | 
Cc1nc2cc(Cl)ccc2c(=O)n1C(=S)NC(=O)Nc1nc2ccc(OC(F)(F)F)cc2s1 |  |  | 100 | 300 | Non-toxic | 100
Cc1nc2cc(F)ccc2c(=O)n1C(=S)NC(=O)Nc1nc2c(Cl)cccc2s1 | inactive |  |  | 300 | Non-toxic | 300
Cc1nc2cc(Cl)ccc2c(=O)n1C(=S)NC(=O)Nc1nc2ccc(F)cc2s1 |  |  | 300 |  |  | 300
